MrgX1 agonist – human MrgX1 receptor agonism, primary screen; B-score at 10 µM; MrgX1-HEK293 cells, Fluo-4 calcium fluorescence, agonist mode; stronger effect = higher value; 0.44% of 310,000 active; AID 588627; Q96LB2;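 active = calcium response B-score plate-corrected fluorescence ratio at least 3 library SD, with starting fluorescence B-score inside 5 SD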
Target sequence (Q96LB2 whole entry, looked up): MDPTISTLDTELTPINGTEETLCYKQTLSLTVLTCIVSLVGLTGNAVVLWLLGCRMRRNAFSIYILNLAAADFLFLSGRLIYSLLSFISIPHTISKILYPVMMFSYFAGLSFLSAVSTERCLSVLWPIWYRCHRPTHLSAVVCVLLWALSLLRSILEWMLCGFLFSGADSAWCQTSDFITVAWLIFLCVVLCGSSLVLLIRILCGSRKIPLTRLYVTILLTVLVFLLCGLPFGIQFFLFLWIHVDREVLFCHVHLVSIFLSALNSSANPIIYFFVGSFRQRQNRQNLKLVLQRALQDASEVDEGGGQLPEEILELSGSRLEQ
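Material: HEK293 cells stably expressing human MrgX1 receptor | Quantity: 15,000 cells per well | Times: Cells plated overnight, dye loaded 0.5 h 37 °C, 0.5 h room temperature | Measured by: Kinetic Fluo-4 NW fluorescence of intracellular calcium | Control set: Positive and negative controls per plate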
RGS4 act – potentiators or activators of RGS4; HEK293 M3R/inducible RGS4, carbachol calcium flux Fluo4; stronger effect = lower value; B-score at 10 µM; 0.92% of 310,000 active;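 active = B-score of the integrated calcium signal more than 4 SD below the library mean, with starting fluorescence not abnormally high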;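 also: negative B-score means reduced calcium response which marks RGS4 activation or potentiation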
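System: HEK293 FlpIn-TREx cells, stable M3R, doxycycline-inducible RGS4. Timing: overnight RGS4 induction, 30 min dye load 37 °C, 20 min compound RT. Also added: carbachol, ECmax concentration. Measured by: Fluo4 fluorescence kinetic imaging of calcium. Evaluation: integrated calcium ratio converted to B score.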
MrgX1 allo act – allosterically activates human MrgX1 receptor signaling; MrgX1-HEK293, Fluo-4 calcium flux, FDSS; stronger effect = higher value; AID 588675; B-score at 10 µM; Q96LB2; 0.63% of 310,000 active;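 active = plate-corrected calcium response at least 3 library SD above typical, normal starting fluorescence, not activating the receptor alone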;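 also: compound read alongside a low EC10 to EC30 dose of BAM8-22 agonist; peak minus trough fluorescence over baseline measured at the second addition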
MrgX1 antag – blocks BAM8-22 activation of human MrgX1 receptor; 1.3% of 310,000 active; Q96LB2; AID 588676; MRGX1-HEK293 calcium flux, Fluo-4, BAM8-22 antagonism; stronger effect = lower value; B-score at 10 µM;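 active = calcium-response B-score plate-corrected more than 3 library SD below zero, starting fluorescence within 5 deviations, no agonist response on first addition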;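 also: peak minus trough fluorescence over baseline after final BAM8-22 challenge near maximal dose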
RGS4 inh – inhibitors of human RGS4. P49798. HEK293 M3R/RGS4 inducible, Fluo-4 calcium flux; stronger effect = higher value; triggered by carbachol at its EC20. B-score at 10 µM. 0.45% of 310,000 active. AID 463165;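 active = B-score, a plate-corrected calcium signal, over three deviations above library mean, with baseline fluorescence within five deviations of library mean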;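 also: RGS4 expression induced by doxycycline in cells with stable M3 receptor; B-score is computed from the integrated fluorescence ratio over baseline after carbachol; higher B-score means a larger calcium signal and so more RGS4 inhibition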
Target sequence (P49798 whole entry, looked up): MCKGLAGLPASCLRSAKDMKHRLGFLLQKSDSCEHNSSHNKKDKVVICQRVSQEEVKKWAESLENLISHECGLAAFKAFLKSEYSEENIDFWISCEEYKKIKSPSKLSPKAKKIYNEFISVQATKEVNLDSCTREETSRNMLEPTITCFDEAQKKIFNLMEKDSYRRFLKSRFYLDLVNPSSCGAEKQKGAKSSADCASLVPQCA
* hit, by the source's call; i = inactive; · = no result shown. Hits are enriched below; roughly 3.5% of the tested compounds scored in any of these assays.

SMILES | MrgX1 agonist | RGS4 act | MrgX1 allo act | MrgX1 antag | RGS4 inh
CCN(CC)Cc1nc2c(c(=O)[nH]1)C1(CCCCC1)Cc1ccccc1-2 | i | i | i | i | i
Oc1ccc(COCc2ccccc2)c2cccnc12 | i | i | i | -5.6* | i
Cc1ccc(OCc2n[nH]c(=S)n2-c2ccc(Cl)cc2)cc1 | i | i | i | i | i
CC(C)(C)c1nc2ccc(NS(=O)(=O)c3ccc(F)c(F)c3F)cc2[nH]1 | i | i | i | i | i
CC(C)(C)c1ccc(OCC(=O)NNC(=S)NC(=O)c2ccco2)c(Br)c1 | i | -10* | i | i | i
COc1cc(/C=N/NC(N)=O)ccc1OC(=O)c1cccs1 | i | i | 9.5* | i | i
CCOc1ccc(NC(=O)CN(c2ccc([N+](=O)[O-])cc2)S(=O)(=O)c2ccccc2)cc1 | i | i | i | -5.4* | i
COc1ccc(OC)c2c(=O)cc(C(=O)O)[nH]c12 | i | i | i | i | i
COc1ccc(C)cc1N/C(N)=N/c1nc(C)cc(C)n1 | i | i | i | i | i
COc1ccc(CC(=O)Nc2cccc(/C(C)=N/NC(=O)C3(C)CC3(Br)Br)c2)cc1 (stereo unspecified) | i | -9.3* | i | i | i
O=C(c1ccccc1)c1ccc(OCCCN2CCCCC2)cc1 | i | -7.2* | i | i | i
CCOCCCNC(=O)CN1CCN(Cc2ccc(Cl)cc2)C1=O | i | i | i | i | i
COc1ccc(/C=C/C(=O)NC(=S)NNC(=O)Cc2cccs2)cc1OC | i | i | i | i | i
CCc1ccccc1NC(=O)c1cccc(NC(=O)/C=C/c2ccco2)c1 | i | i | i | i | i
O=C(NNC(=O)C1CC1c1ccccc1)Nc1cccc(Cl)c1 (stereo unspecified) | i | i | i | -5.4* | i
CC1CCCCN1CC(=O)NC(c1ccccc1)c1ccccc1 (stereo unspecified) | i | -7.3* | i | i | i
Cc1onc(-c2ccccc2)c1C(=O)NNC(=S)NC(=O)/C=C/c1cccs1 | 58* | i | i | i | i
CC1=CC(=C(C#N)c2nc3ccccc3s2)C=C(C)N1Cc1ccco1 | i | -7.6* | i | i | i
COC(=O)c1sc(S(=O)(=O)N2CCC(C(N)=O)CC2)c(C(=O)OC)c1C | i | i | i | i | i
O=[N+]([O-])c1ccc(Nc2nc(N/N=C\c3ccc4c(c3)OCO4)nc(N3CCCCC3)n2)cc1 | i | i | i | -4.5* | i
CC(C)(C)c1ccc(/C=N/NC(=O)C[n+]2ccccc2)cc1 | i | -7.1* | i | i | i
O=C(COC(=O)c1cc(S(=O)(=O)N2CCCCC2)ccc1N1CCOCC1)NC1CCCCC1 | i | i | i | i | i
CN(CC(=O)NCc1ccc(F)cc1)CC(=O)Nc1ccc(Cl)c(C(F)(F)F)c1 | i | i | i | -5.6* | i
Cc1sc(NC(=O)CSc2nnc(-c3ccc(F)cc3)o2)c(C#N)c1C | i | i | i | i | i
CCOC(=O)C1=C(COC(=O)/C=C/c2ccccc2F)NC(=O)NC1C (stereo unspecified) | i | i | i | i | i
SMILES | MrgX1 agonist | RGS4 act | MrgX1 allo act | MrgX1 antag | RGS4 inh
Cc1cc(C)c(S(=O)(=O)/N=C2/C=C(Sc3ncn[nH]3)C(=O)c3ccccc32)cc1C | i | · | 6.8* | i | ·
Cc1ccc(-n2c(CSc3nc(C)cc(C)n3)nnc2SCC(=O)N2CCCC2)cc1 | i | i | i | i | i
COc1ccccc1N(C(=O)c1snc(C(N)=O)c1N)C(C(=O)NC1CCCC1)c1ccc2ncccc2c1 (stereo unspecified) | i | i | i | i | i
CCOC(=O)NN1C(=O)c2ccccc2NC1c1ccccc1 (stereo unspecified) | i | i | i | -4.5* | i
Cc1ccc(S(=O)(=O)N2CCN(c3ccccc3)CC2)cc1C(=O)NC1CCCCC1 | i | i | i | i | i
CCc1ccc(/C=N\NC(=O)c2ccc(Br)o2)s1 | i | i | i | -4.9* | i
CC(=O)NS(=O)(=O)c1ccc(NC(=O)c2cccc3ccccc23)cc1 | i | i | i | i | i
CCOc1ncccc1C(=O)Nc1nc(SC)ns1 | i | i | i | i | i
COc1ccc2nc(NC(=O)CCc3cc(OC)c(OC)c(OC)c3)sc2c1 | i | i | i | i | i
CCOC(=O)c1sc(NC(=O)CSC(=S)N2CCN(C)CC2)nc1C | i | i | i | i | i
O/N=C/c1cn(-c2ccccc2)nc1-c1ccc2c(c1)OCCO2 | i | i | i | i | i
COc1ccc(C(=O)NNC(=S)NC(=O)c2ccc(Br)o2)cc1OC | 53* | i | i | i | i
Cc1ccc(O)c(Sc2cc(C)ccc2O)c1 | 29* | i | i | i | i
O=C(O)c1ccc(Nc2ncnc3scc(-c4ccccc4)c23)cc1 | 30* | i | i | i | i
CC1CCC(C(C)C)C(OC(=O)CSc2nnc(N)s2)C1 (stereo unspecified) | i | i | i | i | i
O=C(Nc1ncc(S(=O)(=O)c2ccc([N+](=O)[O-])cc2)s1)c1cccc2ccccc12 | i | -7.7* | i | i | i
COc1cc(C(=O)NCCOc2cccc(C)c2)c(Br)c(OC)c1OC | i | -7.2* | i | i | i
COc1cc(OC)c(OC)cc1/C=C1\Oc2cc(OS(C)(=O)=O)ccc2C1=O | i | i | i | -7.4* | i
O=[N+]([O-])c1ccc(Cl)cc1N1CCOCC1 | i | i | i | i | i
CCOC(=O)N1CCN(C(=O)c2cc3cc(Br)ccc3oc2=O)CC1 | i | i | i | i | i
COc1cc(SC)ccc1C(=O)Nc1c(C)cccc1C | i | i | i | i | i
COc1ccc(C(C(=O)NC(C)(C)C)N(C(=O)CCC(=O)Nc2cc(C)on2)c2c(C)cccc2C)cc1 (stereo unspecified) | i | i | i | i | i
CN(c1ccccc1)c1nc(N)c([N+](=O)[O-])c(Nc2ccccc2F)n1 | i | i | i | i | i
C/C(=N\OC(=O)NC(C)C)c1sc(-c2ccc(Cl)cc2)nc1C | i | i | 17* | i | i
Cc1ccc(OCC(=O)N2CCN(c3nnc(-c4ccc(C)cc4)c4ccccc34)CC2)cc1 | i | i | i | i | i
COc1cccc(N(CC(=O)NC2CCCCC2)C(=O)CCCC(=O)Nc2ccccn2)c1 | i | i | i | i | i
CNc1ccc(Br)cc(C(=O)/C=C/c2cc(OC)ccc2OC)c1=O | i | i | i | i | i

Screening data deposited in PubChem by Johns Hopkins Ion Channel Center.
